FGF22 binding: binders of human FGF22 protein, primary screen, FGF22 synaptogenesis inhibitor project, biophysical, thermal shift, single point | 340,000 tested, 1.5% active | recombinant FGF22 thermal shift, SYPRO orange fluorescence; percent of sucrose octasulfate shift, DMSO zero | Fibroblast growth factor 22 (Homo sapiens), Q9HCT0 | activity (Tm shift, normalised), % at 9.99 µM;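 active means mean Tm shift, scaled 0 neutral to 100 positive control, at about 1.3% or above, every replicate too, limit read from the data; inconclusive means no clear call, values can overlap the other calls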
Ecoli rRNA inh: reduced GFP signal of wild-type E. coli, primary screen, bacterial rRNA inhibitor project, GFP/RFP fluorescence, OD600, single point; E. coli WT GFP vs humanized-ribosome RFP mutants, 24 h; active compounds read low; DMSO median 0, no signal -100; GFP signal change (wild-type ribosome), % (no concentration beside the values); 350,000 tested, 1.6% active;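 active means significant combined selectivity score with lowered wild-type GFP, culture density cut under 30%, mutant RFP and density less affected; inactive means any of these conditions unmet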
HIV Env fusion: inhibitors of HIV-1 Env-driven cell-cell fusion, primary screen, HeLa-JRFL effector, CEM21 target cells, luciferase | 360,000 tested, 1.1% active | inhibition, % at 12.3 µM;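 active means mean replicate inhibition score of at least 50 and every replicate individually at or above 50; inconclusive means only one of the two criteria met; inactive means mean below 50 and not all replicates reaching 50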;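 further: 0% = plate neutral controls and 100% = maraviroc near 300 nM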
PGC1a acetyl inh: inhibitors of PGC1a acetylation signal, primary screen, cell-based, U2OS, AlphaScreen, inhibitor mode | AlphaScreen anti-acetyl-lysine; with virally co-expressed GCN5 acetyltransferase | inhibition, % at 15.6 µM | 350,000 tested, 0.17% active | AID 651687, 2012;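 active means every replicate shows inhibition of at least 40%; inconclusive means mean inhibition at least 40% but some replicate below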;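 further: 0% = neutral control wells and 100% = positive control wells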
Cneo AK release: Cryptococcus neoformans cell lysis inducers, primary screen, AK release luminescence, single concentration; C. neoformans lysis, adenylate kinase release luminescence, 4 h; normalised: neutral wells 0, clomiphene wells 100; lysis activity, % at 15 µM; 360,000 tested, 0.2% active;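 active means mean lysis activity across replicates of at least 80%, whatever share of replicates individually reach that level; inactive means mean lysis activity below 80%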
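Schedule: static 4 h at 37 °C with compound, 1 h detection; system: C. neoformans cells; benchmarks: Clomiphene as positive control; buffer or medium: fresh YPD medium; measure: luminescence rise reflecting yeast cell lysis; measured by: luminescent adenylate kinase detection reagent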
ERAP1 HTS inh: human ERAP1 aminopeptidase inhibitors, primary screen, biochemical, single point, plate reader | Endoplasmic reticulum aminopeptidase 1 (Homo sapiens), Q9NZ08 | 340,000 tested, 0.15% active | inhibition, % at 10.7 µM | recombinant ERAP1, Leu-AMC fluorescence, 60 min;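 active means mean replicate inhibition of at least 30%, or all replicates individually reaching that 30% level; inactive means mean below 30% and not every replicate reaching it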;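 further: 0% = neutral control wells and 100% = L-leucinethiol positive control wells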
Target sequence (Q9NZ08 whole entry, looked up): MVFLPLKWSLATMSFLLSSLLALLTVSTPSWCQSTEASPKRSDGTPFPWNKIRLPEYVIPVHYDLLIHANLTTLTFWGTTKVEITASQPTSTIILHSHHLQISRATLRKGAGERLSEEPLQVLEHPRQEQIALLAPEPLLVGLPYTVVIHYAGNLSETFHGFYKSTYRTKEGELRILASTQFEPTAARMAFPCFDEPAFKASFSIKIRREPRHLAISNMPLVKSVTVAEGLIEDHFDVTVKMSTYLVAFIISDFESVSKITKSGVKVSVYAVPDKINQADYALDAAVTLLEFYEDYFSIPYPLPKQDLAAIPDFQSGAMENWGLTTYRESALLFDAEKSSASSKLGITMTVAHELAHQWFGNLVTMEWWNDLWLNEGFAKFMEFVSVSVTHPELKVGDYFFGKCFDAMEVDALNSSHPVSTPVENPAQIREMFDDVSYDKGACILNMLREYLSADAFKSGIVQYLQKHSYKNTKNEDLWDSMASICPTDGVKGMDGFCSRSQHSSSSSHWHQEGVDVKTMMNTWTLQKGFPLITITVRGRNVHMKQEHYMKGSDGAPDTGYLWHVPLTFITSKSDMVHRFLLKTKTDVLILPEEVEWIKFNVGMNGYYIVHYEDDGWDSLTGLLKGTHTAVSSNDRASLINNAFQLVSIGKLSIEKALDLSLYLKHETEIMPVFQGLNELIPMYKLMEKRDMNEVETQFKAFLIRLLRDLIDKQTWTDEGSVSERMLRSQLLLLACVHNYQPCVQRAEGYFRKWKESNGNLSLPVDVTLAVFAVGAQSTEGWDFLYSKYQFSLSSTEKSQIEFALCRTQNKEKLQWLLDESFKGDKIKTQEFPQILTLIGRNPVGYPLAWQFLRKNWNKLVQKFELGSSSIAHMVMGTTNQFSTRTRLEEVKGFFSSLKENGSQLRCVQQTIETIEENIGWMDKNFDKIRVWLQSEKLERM
* = called active by the depositor; u = inconclusive; x = not tested or not shown; [ ] = remark or other dose. Compounds with a hit are over-represented: about 3.5% of the library has one in this group of screens.

SMILES	FGF22 binding	Ecoli rRNA inh	HIV Env fusion	PGC1a acetyl inh	Cneo AK release	ERAP1 HTS inh
COc1ccc(-c2noc(N3CCC(C(=O)N4CCN(c5ccccn5)CC4)CC3)n2)cc1	x	x	62.8*	-16.3	-2.4	x
COc1ccc(NC(=O)CNc2ccc(C#N)cc2)cc1	-0.1	-2.9	-25.2	10.4	x	3.3
CCCCCCNc1c([N+](=O)[O-])c(=O)sc2ccccc12	0.2	-24.4*	3.9	-2.4	x	2.0
CCOc1ccc(NC(=O)CN2C(=O)COc3ccc(S(=O)(=O)N4CCCC4)cc32)cc1	-0.3	-22.6*	-2.2	2.1	-1.5	-3.0
O=C(O)C/C(=C\c1cccc(NC(=O)c2ccccc2Cl)c1)c1nc2ccccc2s1	0.2	-35.0*	-13.6	12.8	112.4*	-0.9
Cc1cc2c(c(=O)o1)C(C1C=CCCC1)C(C#N)=C(N)O2 (stereo unspecified)	x	x	-74.7	-3.0	2.1	x
CN(C=O)c1ccc(CSc2ccccc2)cc1	0.1	-29.4*	-33.6	2.1	-12.0	-1.3
Cc1cc(C)c2c(N)c(S(=O)(=O)c3ccccc3)sc2n1	x	x	12.4	-7.9	0.0	x
COc1cc(/C=C(\CC(=O)O)c2nc3ccccc3s2)ccc1OCC(=O)Nc1ccccc1F	-0.3	-24.7*	-38.8	1.4	0.4	-5.1
Nc1cc(N)nc(SCC(=O)N2CCN(C(=O)c3ccco3)CC2)n1	x	x	5.7	4.9	-0.5	x
COc1ccc(-c2[nH]c(-c3ccc(C(=O)O)cc3)nc2-c2ccccc2)cc1	x	x	3.5	-1.6	-1.6	x
C[C@@]12C(=O)N(Cc3ccco3)CC(=O)N1[C@H]1c3ccccc3OC[C@@H]1[C@@H]2c1ccccc1	-0.2	3.0	84.2*	x	-0.4	-1.7
O=C(O)C1CCCCC1C(=O)Nc1nc(-c2ccc(Cl)s2)cs1 (stereo unspecified)	43.3*	-26.3	-4.4	x	x	4.9
CC1CCCN(C(=O)CNC(=O)c2cccs2)C1 (stereo unspecified)	0.1	1.3	x	1.1	0.4	0.6
C[C@@H]1CCCCO[C@H](CN(C)C(=O)Nc2ccc(F)cc2)[C@H](C)CN([C@@H](C)CO)C(=O)c2cc(NS(=O)(=O)c3ccc(Cl)cc3)ccc2O1	x	-0.4	-89.5[16.7 µM]	-4.5	93.9*	3.3
CCCC#Cc1cnc2c(c1)C(=O)N([C@@H](C)CO)C[C@H](C)[C@@H](CN(C)C(=O)Nc1ccc(OC)cc1)O2	-0.4	-0.8	12.4[16.7 µM]	-4.9	1.4	6.4
COc1ccc(C(=O)C2CCN(C(=O)c3ccc(C)cc3)CC2)cc1	x	x	85.9*	-1.5	1.7	x
CC(=O)Nc1ccc2nc(NC(=O)COc3ccccc3Cl)sc2c1	43.2*	-2.3	-20.1	10.3	1.9	2.6
COc1ccc(-n2c(COc3cccc(C)c3)nnc2SCC(=O)NCc2ccco2)cc1	x	x	23.1	8.1	1.3	x
O=C(C[n+]1cc(-c2ccc(F)cc2)n2c1CCC2)Nc1nc(-c2ccccc2)cs1	x	x	x	x	-2.1	x
C=CCOc1ccc(/C(O)=C2\C(=O)C(=O)N(CCOC)C2c2cccnc2)cc1 (stereo unspecified)	x	x	-34.0	7.2	6.7	x
Cc1ccc(-n2c(-c3ccccc3)c[n+]3c2CCC3)cc1	0.2	-7.6	62.3*	-5.9	x	-4.4
O=C(C(=O)N1CCC(CNC(=O)c2cccs2)CC1)c1cc2ccccc2o1	0.3	-7.6	-0.1	x	x	-2.0
CC(CC(=O)O)CC(=O)Nc1cccc([N+](=O)[O-])c1 (stereo unspecified)	43.1*	15.2	2.5	x	x	-5.0
Cc1[nH]c2ccccc2c1C(=O)CSc1nc2cc(S(=O)(=O)N3CCCCC3)ccc2o1	x	x	65.2*	x	0.8	x
SMILES	FGF22 binding	Ecoli rRNA inh	HIV Env fusion	PGC1a acetyl inh	Cneo AK release	ERAP1 HTS inh
COCC#Cc1cnc2c(c1)C(=O)N([C@H](C)CO)C[C@@H](C)[C@H](CN(C)C(=O)C1CC1)O2	-0.2	3.9	-2.9[16.7 µM]	5.0	3.2	-2.0
CN(C)c1ccc(NC(=O)CSc2nc(N)c(C(=O)Nc3ccc(N(C)C)cc3)s2)cc1	x	-6.2	41.0*	-2.4	-7.2	4.8
COc1ccc(NC(=O)N[C@@H]2CC[C@H](CCn3cc(-c4ccc(F)cc4)nn3)O[C@@H]2CO)cc1	-0.3	0.4	-5.8[16.7 µM]	1.2	3.3	-6.1
O=C(NC1CCCCC1)C(c1ccc(C(F)(F)F)cc1)n1c(=O)c(-c2ccccc2)nc2ccccc21 (stereo unspecified)	0.1	-3.3	-0.7	x	x	0.6
CCn1c(SCC(=O)NCc2ccc(C)cc2)nnc1-c1ccncc1	x	x	x	-5.8	0.4	x
O=C(N/N=C\c1ccc([N+](=O)[O-])s1)c1cncc(Br)c1	0.0	13.8	103.8*	x	1.4	0.0
CC(=O)Nc1nonc1NC(C)=O	x	x	-56.8	-3.6	4.5	x
COc1cc(/C=C/C(=O)c2ccccc2O)cc(OC)c1OC	0.1	-16.9*	x	9.5	-1.2	0.9
CC(=O)CSc1nnc(-c2ccc3c(c2)OCO3)o1	x	x	-47.1	9.9	-11.5	x
CC(CCCC(C)(C)O)NC(=O)c1ccc(OC2CCN(C(=O)C3CC3)CC2)cc1 (stereo unspecified)	43.3*	x	-10.2	-18.9	-1.5	2.9
CC(=O)N1CCN(c2ccc(NCc3ccc(Br)o3)cc2)CC1	-0.9	16.5	-6.6	2.2	-1.2	5.0
Nc1ccc(Cl)cc1C(=O)c1ccc[nH]1	44.1*	-12.1	u	2.1	1.6	0.8
CC(=O)Nc1ccc(C(=O)Nc2cccc(S(=O)(=O)N(C)c3ccccc3)c2)cc1	0.0	-25.3	6.9	8.9	-2.9	2.8
Cc1c(Cc2ccccc2)c(=O)oc2c(C)c(OC(C)C(=O)NCC3CCC(C(=O)O)CC3)ccc12 (stereo unspecified)	0.2	-21.1*	x	-5.2	-3.7	-1.4
Cc1ccc(S(=O)(=O)N2CCC(=O)N(C(COCc3cccc(C(F)(F)F)c3)Cc3ccccc3)CC2)cc1 (stereo unspecified)	-0.2	-1.0	56.1*	-5.1	-0.1	-1.3
CCCCCCCCCCn1ccc(=N)cc1	0.0	-49.7	77.5*	-3.5	10.4	8.6
NC(=O)c1cccc(-c2cnc3c(Nc4cccc(OC(F)(F)C(F)F)c4)nccn23)c1	0.2	-3.0	17.6	x	-0.9	-1.4
O=C(NC1CCC(O)CC1)c1cc(-c2ccc(Cl)cc2)nc2ccccc12 (stereo unspecified)	0.1	x	-5.9	x	-2.4	-1.7
O=C(Cc1ccccc1)Nc1cccc([N+](=O)[O-])c1	-0.3	8.1	5.6	x	2.4	4.5
NC(Cc1ccc(C(F)(F)F)cc1)c1csc(NC(=O)Nc2ccccc2Cl)n1 (stereo unspecified)	-0.1	-30.2	58.2*	-6.0	-0.9	-4.0
O=C(CCc1nc2ccccc2c(=O)[nH]1)NCCN1C(=O)S/C(=C\c2ccc(OC(F)F)cc2)C1=O	-0.1	9.3	x	3.5	-2.5	2.2
